One block for each compound: values may come before it.
What was measured:
[1] = (§1) Drug level in phosphate buffer treated with (Z)-1-(4-cyano-5-(4-(methylamino)benzoyloxy)-2-nitrophenoxy)-3,3-dimethyltriaz-1-ene 2-oxide at 1 uM at pH 7.4 at 37 degC measured for 30 mins by LC-MS/MS analysis in presence of GSH; type: physicochemical; conditions: pH 7.4, 0.5 h
[2] = biological target: T1, Glutathione S-transferase A1 (Homo sapiens, UniProt P08263); test: as §1, with “buffer assessed as GSTA1 (unknown origin)-mediated compound formation from nitric oxide release pathway” for “buffer”, “after” for “measured for”; type: ADME; conditions: pH 7.4, 0.5 h
T1 sequence (P08263 whole entry): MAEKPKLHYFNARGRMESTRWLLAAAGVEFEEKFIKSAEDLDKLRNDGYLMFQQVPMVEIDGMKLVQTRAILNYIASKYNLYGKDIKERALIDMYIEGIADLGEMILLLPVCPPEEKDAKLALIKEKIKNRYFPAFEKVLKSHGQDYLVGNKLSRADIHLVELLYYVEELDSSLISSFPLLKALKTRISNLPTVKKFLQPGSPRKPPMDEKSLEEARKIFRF
Summary of the method: (§2)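 Products analysed by LC–MS. The ratio is the NO-release-pathway product over the NO-retained-pathway phenolic product.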

[3] = Drug level in phosphate buffer treated with (Z)-3,3-dimethyl-1-(5-(4-(methylamino)benzoyloxy)-2,4-dinitrophenoxy)triaz-1-ene 2-oxide at 1 uM at pH 7.4 at 37 degC after 1 to 30 mins by LC/MS-MS analysis; type: physicochemical; conditions: pH 7.4, 1 µM
[4] = Drug level in phosphate buffer treated with (Z)-3,3-dimethyl-1-(5-(4-(methylamino)benzoyloxy)-2,4-dinitrophenoxy)triaz-1-ene 2-oxide at 1 uM at pH 7.4 at 37 degC by HPLC trapping method in presence of GSH; type: physicochemical; conditions: pH 7.4, 1 µM
[5] = biological target: T1, Glutathione S-transferase A1; test: Drug level in phosphate buffer assessed as GSTA1 (unknown origin)-mediated compound formation from nitric oxide retained pathway treated with (Z)-3,3-dimethyl-1-(5-(4-(methylamino)benzoyloxy)-2,4-dinitrophenoxy)triaz-1-ene 2-oxide at 1 uM at pH 7.4 at 37 degC after 30 mins by LC-MS/MS analysis in presence of GSH; type: ADME; conditions: pH 7.4, 0.5 h; summary of the method: as §2
[6] = Drug level in phosphate buffer treated with (Z)-3,3-dimethyl-1-(5-(4-(methylamino)benzoyloxy)-2,4-dinitrophenoxy)triaz-1-ene 2-oxide at 1 uM at pH 7.4 at 37 degC by HPLC trapping method; type: physicochemical; conditions: pH 7.4, 1 µM
[7] = Drug level in phosphate buffer treated with (Z)-1-(2-cyano-5-(4-(methylamino)benzoyloxy)-4-nitrophenoxy)-3,3-dimethyltriaz-1-ene 2-oxide at 1 uM at pH 7.4 at 37 degC after 30 secs by LC-MS analysis in presence of GSH; type: physicochemical; conditions: pH 7.4, 0.5 min
[8] = Drug level in phosphate buffer treated with (Z)-3,3-dimethyl-1-(5-(4-(methylamino)benzoyloxy)-2,4-dinitrophenoxy)triaz-1-ene 2-oxide at 1 uM at pH 7.4 at 25 degC by HPLC trapping method; type: physicochemical; conditions: pH 7.4, 1 µM
[9] = Drug level in phosphate buffer treated with (Z)-1-(4-cyano-5-(4-(methylamino)benzoyloxy)-2-nitrophenoxy)-3,3-dimethyltriaz-1-ene 2-oxide at 1 uM at pH 7.4 at 37 degC after 30 secs by LC-MS analysis in presence of GSH; type: physicochemical; conditions: pH 7.4, 0.5 min
[10] = biological target: T1, Glutathione S-transferase A1; test: Drug level in phosphate buffer assessed as GSTA1 (unknown origin)-mediated compound formation from nitric oxide retained pathway treated with (Z)-1-(2-cyano-5-(4-(methylamino)benzoyloxy)-4-nitrophenoxy)-3,3-dimethyltriaz-1-ene 2-oxide at 1 uM at pH 7.4 at 37 degC after 30 mins by LC-MS/MS analysis in presence of GSH; type: ADME; conditions: pH 7.4, 0.5 h; summary of the method: as §2

Drug metabolism [1]: metabolite_detected
Drug metabolism [2]: metabolite_detected
SMILES: N#Cc1cc([N+](=O)[O-])c(SC[C@H](NC(=O)CC[C@H](N)C(=O)O)C(=O)NCC(=O)O)cc1O

Drug metabolism [3]: metabolite_detected
SMILES: N[C@@H](CCC(=O)N[C@@H](CSc1cc(SC[C@H](NC(=O)CC[C@H](N)C(=O)O)C(=O)NCC(=O)O)c([N+](=O)[O-])cc1[N+](=O)[O-])C(=O)NCC(=O)O)C(=O)O

Drug metabolism [4]: metabolite_detected
Drug metabolism [3]: metabolite_detected
Drug metabolism [5]: metabolite_detected
Drug metabolism [6]: metabolite_detected
SMILES: CN(C)/[N+]([O-])=N\Oc1cc(O)c([N+](=O)[O-])cc1[N+](=O)[O-]

Drug metabolism [4]: metabolite_detected
Drug metabolism [3]: metabolite_detected
SMILES: CNc1ccc(C(=O)Oc2cc(SC[C@H](NC(=O)CC[C@H](N)C(=O)O)C(=O)NCC(=O)O)c([N+](=O)[O-])cc2[N+](=O)[O-])cc1

Drug metabolism [3]: metabolite_detected
Drug metabolism [7]: metabolite_detected
Drug metabolism [8]: metabolite_detected
SMILES: CNc1ccc(C(=O)O)cc1

Drug metabolism [1]: metabolite_detected
Drug metabolism [3]: metabolite_detected
Drug metabolism [7]: metabolite_detected
Drug metabolism [9]: metabolite_detected
SMILES: CNc1ccc(C(=O)SC[C@H](NC(=O)CC[C@H](N)C(=O)O)C(=O)NCC(=O)O)cc1

Drug metabolism [10]: metabolite_detected
Drug metabolism [7]: metabolite_detected
SMILES: CN(C)/[N+]([O-])=N/Oc1cc(O)c([N+](=O)[O-])cc1C#N

— ChEMBL document CHEMBL3593239, “PABA/NO lead optimization: Improved targeting of cytotoxicity to glutathione S-transferase P1-overexpressing cancer cells” (Bioorg Med Chem, 2015)
